In ChEMBL document CHEMBL1123454, “New alpha-methylene gamma-lactone derivatives of substituted nucleic acid bases as potential anticancer agents” (1986):
Values after ≈ are worked out from the molar mass of the structure shown.

How the values were obtained:
Mus musculus [1] = experiment: Average survival days was measured by administrating the compound to Ehrlich ascites carcinoma(EAC) in swiss mice at 12 mg/kg dose; type: functional
Summary of the method: (§1)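 Swiss male mice (18–20 g) inoculated ip on day 0 with 1×10^6 EAC cells diluted in normal saline. Daily ip treatment began 24 h later for 7 days, compound homogenized in saline with 2% Tween-80, dose volume ≤0.01 mL/g; vehicle controls. Six mice per dose, one control group per six groups. Deaths counted daily; median survival times, T/C.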

Mus musculus [2] = experiment: Compound was tested in vivo for antitumor activity at 25 mg/kg dose; type: functional
Summary of the method: (§2)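 Swiss male mice (18–20 g) inoculated ip on day 0 with 1×10^6 Ehrlich ascites carcinoma cells in 0.2 mL saline. Starting 24 h later, ip dosing once daily for 7 days; compound homogenized in saline with 2% Tween-80, at most 0.01 mL/g. Controls received vehicle alone. Six mice per dose, one control group per six groups. Deaths counted daily; median survival times expressed as T/C.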

Mus musculus [3] = experiment: Average survival days was measured by administrating the compound to Ehrlich ascites carcinoma (EAC) in swiss mice at 25 mg/kg dose; type: functional; summary of the method: as §1
Mus musculus [4] = experiment: Compound was tested in vivo for antitumor activity at 12 mg/kg dose; type: functional; summary of the method: as §2
PS = experiment: In vitro concentration required to reduce the growth rate of PS cells in culture by 50%; conditions: Mus musculus, read-out: ED50 (the source's name)
[5] = In vitro concentration required to reduce the growth rate of KB cells in culture by 50%; type: functional; conditions: Homo sapiens, read-out: ED50 (the source's name)
Summary of the method: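 Cytotoxicity screened at the National Cancer Institute by its standard protocol against murine P-388 lymphocytic leukemia (PS) and human nasopharyngeal carcinoma KB cells in culture. ED50 (μg/mL) is the concentration that halves the growth rate relative to control cultures.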

Mus musculus [6] = experiment: Average survival days was measured by administrating the compound to Ehrlich ascites carcinoma (EAC) in swiss mice at 12 mg/kg dose; type: functional; summary of the method: as §1

## C=C1CC(CC)(CCn2cc(C)c(=O)[nH]c2=O)OC1=O (stereo not given)
Mus musculus [1]
  Average survival days: 24.5
Mus musculus [2]
  T/C: 170
Mus musculus [3]
  Average survival days: 25.5
Mus musculus [4]
  T/C: 163

## C=C1CC(CC)(CCn2cnc3c(S)ncnc32)OC1=O (stereo not given)
Mus musculus [1]
  Average survival days: 18
Mus musculus [2]
  T/C: 113
Mus musculus [3]
  Average survival days: 17.5
Mus musculus [4]
  T/C: 116

## O=c1[nH]cc(F)c(=O)[nH]1 [FLUOROURACIL]
Mus musculus [2]
  T/C: 220
Mus musculus [3]
  Average survival days: 33

## C=C1CC(C)(Cn2cnc3c(Cl)ncnc32)OC1=O (stereo not given)
PS
  EC50: 0.17 µg/mL (≈ 0.61 µM)
Mus musculus [1]
  Average survival days: 20
Mus musculus [2]
  T/C: 160
Mus musculus [3]
  Average survival days: 24
Mus musculus [4]
  T/C: 133
[5]
  EC50: 1.5 µg/mL (≈ 5.38 µM)

## C=C1CC(C)(Cn2cnc3c(O)ncnc32)OC1=O (stereo not given)
Mus musculus [1]
  Average survival days: 16
Mus musculus [2]
  T/C: 110
Mus musculus [3]
  Average survival days: 16.5
Mus musculus [4]
  T/C: 107

## C=C1CC(C)(Cn2cnc3c(S)ncnc32)OC1=O (stereo not given)
PS
  EC50: > 10 µg/mL
Mus musculus [1]
  Average survival days: 16
Mus musculus [2]
  T/C: 123
Mus musculus [3]
  Average survival days: 18.5
Mus musculus [4]
  T/C: 107
[5]
  EC50: > 10 µg/mL

## C=C1CC(CC)(CCn2ccc(=O)[nH]c2=O)OC1=O (stereo not given)
PS
  EC50: 0.35 µg/mL (≈ 1.32 µM)
Mus musculus [6]
  Average survival days: 20
Mus musculus [2]
  T/C: 126
Mus musculus [3]
  Average survival days: 19.5
Mus musculus [4]
  T/C: 129
[5]
  EC50: 2.8 µg/mL (≈ 10.6 µM)

## C=C1CC(CC)(CCn2cnc3c(O)ncnc32)OC1=O (stereo not given)
Mus musculus [1]
  Average survival days: 17.5
Mus musculus [2]
  T/C: 109
Mus musculus [3]
  Average survival days: 17
Mus musculus [4]
  T/C: 113

## C=C1CC(CC)(CCn2cnc3c(Cl)ncnc32)OC1=O (stereo not given)
PS
  EC50: 0.25 µg/mL (≈ 0.815 µM)
Mus musculus [1]
  Average survival days: 19.5
Mus musculus [2]
  T/C: 161
Mus musculus [3]
  Average survival days: 25
Mus musculus [4]
  T/C: 126
[5]
  EC50: 2.6 µg/mL (≈ 8.48 µM)

## C=C1CC(CC)(CCn2cc(F)c(=O)n(CCC3(CC)CC(=C)C(=O)O3)c2=O)OC1=O (stereo not given)
Mus musculus [1]
  Average survival days: 23.5
Mus musculus [2]
  T/C: 123
Mus musculus [3]
  Average survival days: 21
Mus musculus [4]
  T/C: 138

## C=C1CC(CC)(CCn2cc(F)c(=O)[nH]c2=O)OC1=O (stereo not given)
Mus musculus [1]
  Average survival days: 23
Mus musculus [2]
  T/C: 126
Mus musculus [3]
  Average survival days: 19.5
Mus musculus [4]
  T/C: 148
